Assay results from different studies.
Protocols differ between the studies behind these lines. Values after ≈ are worked out from the molar mass of the structure shown.

SMILES | organism | assay | test system | conditions | quantity | value
CC1=NN(CNc2ccc(O)cc2)C(=O)C1=NNn1c(-c2ccccc2)nc2ccccc2c1=O | Aspergillus fumigatus | microbial growth, broth dilution | – | – | MIC | 53.5 µM
CN(C)N1C(=O)c2ccccc2C1CB1OC(C)(C)C(C)(C)O1 (centres unmarked) | Leishmania major | parasite growth | – | promastigote | IC50 | 238 µM
COc1ccc(-c2nc3ccccc3[nH]2)cc1O | Enterococcus faecalis | microbial growth, broth dilution | ATCC29212 | – | MIC | 64 µg/mL
CCCCCCCCCCCCCCCCOP(=O)([O-])OCC[N+](C)(C)C | Leishmania major | parasite growth, resazurin | – | 72 h, promastigote | IC50 | 12.6 µM
C=CCn1c(-c2ccc([N+](=O)[O-])cc2)nc2ccccc21 | Enterococcus faecalis | microbial growth, broth dilution | ATCC29212 | – | MIC | 64 µg/mL
CC1(C)S[C@@H]2[C@H](NC(=O)[C@H](N)c3ccccc3)C(=O)N2[C@H]1C(=O)O | Enterococcus faecalis | microbial growth, agar dilution | ATCC33186 | 26.93 µM | inhibition | 100%
C[C@@H](c1ncncc1F)[C@](O)(Cn1cncn1)c1ccc(F)cc1F | Acanthamoeba griffini | parasite growth, resazurin | – | 96 h | IC50 | 0.29 µM
Cc1ccn2c(C(=O)N3CCN(CCn4cc(-c5ccc(C(C)(C)C)cc5)nn4)CC3)c(C)nc2c1 | Leishmania major | parasite growth, resazurin | – | 72 h, promastigote | IC50 | 15.1 µM
Cc1ccc2nc(-c3ccc(Cl)c(Cl)c3)[nH]c2c1 | Enterococcus faecalis | microbial growth, broth dilution | ATCC29212 | – | MIC | 16 µg/mL
Cc1nc2ccc(Cl)cn2c1C(=O)N1CCN(Cc2cn(-c3ccc([N+](=O)[O-])cc3)nn2)CC1 | Leishmania major | parasite growth, resazurin | – | 72 h, promastigote | IC50 | > 250 µM
Cc1ccc2nc(-c3ccc(N(C)C)cc3)[nH]c2c1 | Enterococcus faecalis | microbial growth, broth dilution | ATCC29212 | – | MIC | 64 µg/mL
C[C@@H]1[C@H](O)[C@@H](C)/C=C/C=C/C=C/C=C/C=C/C=C/C=C/[C@H](O[C@@H]2O[C@H](C)[C@@H](O)[C@H](N)[C@@H]2O)C[C@@H]2O[C@](O)(C[C@@H](O)C[C@@H](O)[C@H](O)CC[C@@H](O)C[C@@H](O)CC(=O)O[C@H]1C)C[C@H](O)[C@H]2C(=O)O | Aspergillus fumigatus | microbial growth, resazurin | ATCC204305 | – | IC50 | 1.18 µg/mL
COc1cccc(-n2cc(CN3CCN(C(=O)c4c(C)nc5ccc(Cl)cn45)CC3)nn2)c1 | Leishmania major | parasite growth, resazurin | – | 72 h, promastigote | IC50 | 112 µM
N=C(NCCCCCCNC(=N)NC(=N)Nc1ccc(Cl)cc1)NC(=N)Nc1ccc(Cl)cc1 | Acanthamoeba griffini | parasite growth, resazurin | – | 96 h | IC50 | 7.38 µM
Cc1ccc2nc(-c3ccncc3)[nH]c2c1 | Enterococcus faecalis | microbial growth, broth dilution | ATCC29212 | – | MIC | 64 µg/mL
C[C@@H]1[C@H](O)[C@@H](C)/C=C/C=C/C=C/C=C/C=C/C=C/C=C/[C@H](O[C@@H]2O[C@H](C)[C@@H](O)[C@H](N)[C@@H]2O)C[C@@H]2O[C@](O)(C[C@@H](O)C[C@@H](O)[C@H](O)CC[C@@H](O)C[C@@H](O)CC(=O)O[C@H]1C)C[C@H](O)[C@H]2C(=O)O | Aspergillus fumigatus | microbial killing | ATCC204305 | – | MFC | 2.57 µM (≈ 2.37 µg/mL)
CCCc1cn(CCN2CCN(C(=O)c3c(C)nc4cc(C)ccn34)CC2)nn1 | Leishmania major | parasite growth, resazurin | – | 72 h, promastigote | IC50 | 176 µM
Cc1ccc2nc(-c3ccc([N+](=O)[O-])cc3)n(Cc3ccccc3Cl)c2c1 | Enterococcus faecalis | microbial growth, broth dilution | ATCC29212 | – | MIC | 64 µg/mL
Cc1ccn2c(C(=O)N3CCN(Cc4cn(-c5ccccc5)nn4)CC3)c(C)nc2c1 | Leishmania major | parasite growth, resazurin | – | 72 h, promastigote | IC50 | 246 µM
O=C1NN=C(N=Cc2ccc(O)cc2O)C1=NNn1c(-c2ccccc2)nc2ccccc2c1=O | Aspergillus fumigatus | microbial growth, broth dilution | – | – | MIC | 53.5 µM
